Measured values reported in ChEMBL document CHEMBL2057067, “Synthesis of phenserine analogues and evaluation of their cholinesterase inhibitory activities” (Bioorg Med Chem, 2012).

Legend:
[1] = target: T1, Acetylcholinesterase (Rattus norvegicus) (UniProt P37136); assay: (§1) Inhibition of AChE in Wistar rat brain homogenate using acetylthiocholine iodide as substrate after 0.5 hrs by Ellman's method; assay type: tissue-based
T1 sequence (whole entry): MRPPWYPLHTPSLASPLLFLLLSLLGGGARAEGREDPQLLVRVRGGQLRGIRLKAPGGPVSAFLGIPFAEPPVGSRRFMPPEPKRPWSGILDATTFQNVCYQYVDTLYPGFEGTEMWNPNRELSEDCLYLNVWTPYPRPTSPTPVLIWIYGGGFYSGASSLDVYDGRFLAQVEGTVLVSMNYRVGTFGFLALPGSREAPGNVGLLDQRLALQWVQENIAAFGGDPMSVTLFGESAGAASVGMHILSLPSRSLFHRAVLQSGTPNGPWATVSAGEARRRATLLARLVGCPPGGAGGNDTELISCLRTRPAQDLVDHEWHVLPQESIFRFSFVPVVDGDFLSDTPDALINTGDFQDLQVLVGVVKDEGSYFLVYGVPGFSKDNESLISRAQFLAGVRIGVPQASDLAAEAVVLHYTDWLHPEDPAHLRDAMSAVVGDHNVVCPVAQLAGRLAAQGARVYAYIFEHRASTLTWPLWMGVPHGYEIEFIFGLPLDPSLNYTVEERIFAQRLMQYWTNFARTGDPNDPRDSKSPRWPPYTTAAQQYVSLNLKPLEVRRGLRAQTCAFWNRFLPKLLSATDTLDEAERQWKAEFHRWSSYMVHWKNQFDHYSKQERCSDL
Procedure, shortened: (§2)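 Male Wistar ST rats (8–10 weeks old). Inhibitor is preincubated with homogenate (3:10 v/v) for 0.5 h at 37 °C. Ellman assay in 0.1 M phosphate with DTNB (10 mM stock) and acetylthiocholine (75 mM stock). A412 is recorded for 2 min at 25 °C, and the last-minute change gives activity. Four dose-response curves.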

Acetylcholinesterase = target: T2, Acetylcholinesterase (Rattus norvegicus, UniProt P37136); assay: as §1; assay type: tissue-based; procedure, shortened: as §2
T2 sequence (P37136 whole entry): T1 sequence (whole entry)

Rattus norvegicus = species: Rattus norvegicus; assay: Selectivity ratio of IC50 for BuChE in Wistar rat plasma to IC50 for AChE in Wistar rat brain homogenate; assay type: tissue-based
[2] = target: Butyrylcholinesterase (Rattus norvegicus) (UniProt Q9JKC1); assay: (§3) Inhibition of BuChE in Wistar rat plasma using acetylthiocholine iodide as substrate after 0.5 hrs by Ellman's method
Chain of Butyrylcholinesterase (Rattus norvegicus) (Q9JKC1 as listed by the source): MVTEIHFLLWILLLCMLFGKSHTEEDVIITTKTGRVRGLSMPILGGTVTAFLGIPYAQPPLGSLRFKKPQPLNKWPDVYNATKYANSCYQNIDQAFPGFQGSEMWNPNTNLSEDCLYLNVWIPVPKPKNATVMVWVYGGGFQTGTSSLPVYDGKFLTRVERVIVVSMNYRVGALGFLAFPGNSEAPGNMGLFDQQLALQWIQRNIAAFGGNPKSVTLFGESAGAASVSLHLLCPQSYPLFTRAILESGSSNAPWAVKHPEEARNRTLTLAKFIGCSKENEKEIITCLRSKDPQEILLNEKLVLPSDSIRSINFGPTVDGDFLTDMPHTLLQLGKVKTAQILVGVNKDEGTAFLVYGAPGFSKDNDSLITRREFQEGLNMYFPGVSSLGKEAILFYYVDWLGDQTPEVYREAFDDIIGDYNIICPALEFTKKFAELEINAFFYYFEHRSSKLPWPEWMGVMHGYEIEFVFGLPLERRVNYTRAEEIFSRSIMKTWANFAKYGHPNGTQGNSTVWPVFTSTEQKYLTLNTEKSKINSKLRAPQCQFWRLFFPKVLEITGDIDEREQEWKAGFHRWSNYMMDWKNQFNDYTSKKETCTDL

Butyrylcholinesterase = Butyrylcholinesterase (Rattus norvegicus, UniProt Q9JKC1); assay: as §3
Chain of Butyrylcholinesterase (Q9JKC1 whole entry): as the sequence (Q9JKC1 as listed by the source) above

SMILES | inhibition [1] | IC50 (Acetylcholinesterase) [µM] | Ratio IC50 (Rattus norvegicus) | inhibition [2] | IC50 (Butyrylcholinesterase) [µM]
C=CC[C@]12CCN(C)[C@@H]1N(C)c1ccc(OC(=O)Nc3ccccc3)cc12 | Dose-dependent effect | 1.26 | > 79 | Dose-dependent effect | > 100
C=C[C@@]12CCN(C)[C@@H]1N(C)c1ccc(OC(=O)Nc3ccccc3)cc12 | Dose-dependent effect | 0.644 | 65 | Dose-dependent effect | 41.9
CC[C@]12CCN(C)[C@@H]1N(C)c1ccc(OC(=O)Nc3ccccc3)cc12 | Dose-dependent effect | 0.373 | 97 | Dose-dependent effect | 36.2
CCC(C)(C)[C@@]12CCN(C)[C@@H]1N(C)c1ccc(OC(=O)Nc3ccccc3)cc12 | Dose-dependent effect | 9.5 | > 11 | Dose-dependent effect | > 100
CN1CC[C@@]2(C)c3cc(OC(=O)Nc4ccccc4)ccc3N(C)C12 (stereo partly specified) | Dose-dependent effect | 0.0283 | 1100 | Dose-dependent effect | 30
C=CCC12CCN(C)C1N(C)c1ccc(OC(=O)Nc3ccccc3)cc12 (racemic) | Dose-dependent effect | 3.77 | > 27 | Dose-dependent effect | > 100
C=CCC12CCN(C)C1N(C)c1ccc(OC(=O)Nc3ccc(C(C)C)cc3)cc12 (racemic) | Dose-dependent effect | > 10 |  | Dose-dependent effect | > 10
C=CCC12CCN(C)C1N(C)c1ccc(OC(=O)Nc3ccc(Br)cc3)cc12 (racemic) | Dose-dependent effect | > 10 |  | Dose-dependent effect | > 10
C=CCC12CCN(C)C1N(C)c1ccc(OC(=O)Nc3ccc(F)cc3)cc12 (racemic) | Dose-dependent effect | 4.36 | > 23 | Dose-dependent effect | > 100
C=CCC12CCN(C)C1N(C)c1ccc(OC(=O)Nc3ccccc3F)cc12 (racemic) | Dose-dependent effect | 3.55 | 25 | Dose-dependent effect | 87.3
CCCC12CCN(C)C1N(C)c1ccc(OC(=O)Nc3ccccc3)cc12 (racemic) | Dose-dependent effect | 3.66 | > 27 | Dose-dependent effect | > 100
C=CC12CCN(C)C1N(C)c1ccc(OC(=O)Nc3ccccc3)cc12 (racemic) | Dose-dependent effect | 0.749 | > 40 | Dose-dependent effect | > 30
CCC12CCN(C)C1N(C)c1ccc(OC(=O)Nc3ccccc3)cc12 (racemic) | Dose-dependent effect | 0.397 | 76 | Dose-dependent effect | 30
CCC(C)(C)C12CCN(C)C1N(C)c1ccc(OC(=O)Nc3ccccc3)cc12 (racemic) | Dose-dependent effect | 18.4 | > 5.4 | Dose-dependent effect | > 100
C=CCC12CC(=O)N(C)C1N(C)c1ccc(OC(=O)Nc3ccccc3)cc12 (racemic) | Dose-dependent effect | 4.73 | 14 | Dose-dependent effect | 65.3
CNC(=O)Oc1ccc2c(c1)[C@]1(C)CCN(C)[C@@H]1N2C [PHYSOSTIGMINE] | Dose-dependent effect |  |  | Dose-dependent effect | 0.0584
